# From ChEMBL document CHEMBL4814043, “Optimization of a urea-containing series of nicotinamide phosphoribosyltransferase (NAMPT) activators” (Bioorg Med Chem Lett, 2021)
# pEC50: −log10 of the molar value. The source made the active and inactive calls. The rule behind the calls is not given here.
# How the values were obtained:
# [1] = molecular target: T1, Nicotinamide phosphoribosyltransferase (Homo sapiens, UniProt P43490); test: Activation of human NAMPT
# Target sequence in this assay (P43490 whole entry): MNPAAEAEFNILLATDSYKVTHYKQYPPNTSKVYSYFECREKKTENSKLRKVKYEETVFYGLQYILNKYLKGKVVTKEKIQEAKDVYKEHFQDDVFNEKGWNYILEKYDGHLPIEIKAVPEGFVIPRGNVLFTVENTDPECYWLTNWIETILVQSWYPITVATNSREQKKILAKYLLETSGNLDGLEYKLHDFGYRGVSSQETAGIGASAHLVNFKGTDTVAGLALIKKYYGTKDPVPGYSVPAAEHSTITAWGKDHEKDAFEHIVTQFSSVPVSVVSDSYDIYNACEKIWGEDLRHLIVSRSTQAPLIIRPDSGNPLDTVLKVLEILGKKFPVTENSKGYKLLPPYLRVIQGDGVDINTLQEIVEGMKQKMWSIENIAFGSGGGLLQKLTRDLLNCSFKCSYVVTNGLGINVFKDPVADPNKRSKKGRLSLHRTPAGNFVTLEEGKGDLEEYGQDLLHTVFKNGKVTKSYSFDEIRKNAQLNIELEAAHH
# [2] = Plasma clearance in mouse at 1 mg/kg, iv; assay type: ADME, organism-based
# [3] = Volume of distribution in mouse at 1 mg/kg, iv; assay type: ADME, organism-based; conditions: in vivo
# [4] = Cmax in mouse at 10 mg/kg, po; assay type: ADME, organism-based; design: route oral, dose 10 mg/kg; conditions: in vivo
# [5] = AUC in mouse at 10 mg/kg, po; assay type: ADME, organism-based; design: dose 10 mg/kg; conditions: in vivo
# [6] = Half life in mouse at 10 mg/kg, po; assay type: ADME, organism-based; conditions: in vivo
# [7] = Oral bioavailability in mouse at 10 mg/kg; assay type: ADME, organism-based; conditions: in vivo
# [8] = 1-Octanol/PBS buffer distribution coefficient, log D of the compound at pH 7.4; assay type: physicochemical
# Outline: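 Partitioning measured between 1-octanol and phosphate-buffered saline at pH 7.4.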
# [9] = Permeability of compound at pH 5 by PAMPA assay; assay type: ADME; conditions: read-out: permeability
# [10] = Permeability of compound at pH 7.4 by PAMPA assay; assay type: ADME; conditions: read-out: permeability
# [11] = Solubility of compound at pH 1.2; assay type: physicochemical; conditions: buffer
# [12] = Solubility of compound at pH 6.8; assay type: physicochemical; conditions: buffer
# [13] = Metabolic stability in human liver microsomes assessed as parent compound remaining at 1 uM measured after 30 mins; assay type: ADME, Microsome; conditions: read-out: Stabilty
# Outline: (§1)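 Compound at 1 µM incubated with human or mouse microsomes for 30 min; read-out is percent parent remaining.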
# [14] = Metabolic stability in mouse liver microsomes assessed as parent compound remaining at 1 uM measured after 30 mins; assay type: ADME, Microsome; conditions: read-out: Stabilty; outline: as §1
# [15] = molecular target: T2, CYP1A2 (Homo sapiens, UniProt P05177); test: Inhibition of CYP1A2 (unknown origin) at 10 uM measured after 10 mins; assay type: ADME
# T2 sequence (P05177 whole entry): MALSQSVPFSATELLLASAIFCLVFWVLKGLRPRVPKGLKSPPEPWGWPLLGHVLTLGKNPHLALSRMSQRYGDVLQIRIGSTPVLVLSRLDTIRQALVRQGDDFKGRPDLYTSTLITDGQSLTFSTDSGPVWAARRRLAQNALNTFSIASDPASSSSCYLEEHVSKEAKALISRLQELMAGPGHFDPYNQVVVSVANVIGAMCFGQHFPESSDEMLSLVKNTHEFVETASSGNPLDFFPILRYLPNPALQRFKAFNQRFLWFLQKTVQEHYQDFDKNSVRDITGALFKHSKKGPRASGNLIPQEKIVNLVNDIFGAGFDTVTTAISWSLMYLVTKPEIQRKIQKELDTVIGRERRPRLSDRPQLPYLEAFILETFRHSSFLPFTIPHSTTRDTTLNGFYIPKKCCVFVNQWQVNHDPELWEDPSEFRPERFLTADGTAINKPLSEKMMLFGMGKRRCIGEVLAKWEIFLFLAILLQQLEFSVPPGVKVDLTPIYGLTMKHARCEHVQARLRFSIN
# Outline: (§2)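 Each CYP isoform (1A2, 2C9, 2D6, 3A4) reacted with compound at 10 µM for 10 min; value reported as percent inhibition.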
# [16] = molecular target: CYP2C9 (Homo sapiens, UniProt P11712); test: Inhibition of CYP2C9 (unknown origin) at 10 uM measured after 10 mins; assay type: ADME; outline: as §2
# Sequence of CYP2C9 (P11712 whole entry): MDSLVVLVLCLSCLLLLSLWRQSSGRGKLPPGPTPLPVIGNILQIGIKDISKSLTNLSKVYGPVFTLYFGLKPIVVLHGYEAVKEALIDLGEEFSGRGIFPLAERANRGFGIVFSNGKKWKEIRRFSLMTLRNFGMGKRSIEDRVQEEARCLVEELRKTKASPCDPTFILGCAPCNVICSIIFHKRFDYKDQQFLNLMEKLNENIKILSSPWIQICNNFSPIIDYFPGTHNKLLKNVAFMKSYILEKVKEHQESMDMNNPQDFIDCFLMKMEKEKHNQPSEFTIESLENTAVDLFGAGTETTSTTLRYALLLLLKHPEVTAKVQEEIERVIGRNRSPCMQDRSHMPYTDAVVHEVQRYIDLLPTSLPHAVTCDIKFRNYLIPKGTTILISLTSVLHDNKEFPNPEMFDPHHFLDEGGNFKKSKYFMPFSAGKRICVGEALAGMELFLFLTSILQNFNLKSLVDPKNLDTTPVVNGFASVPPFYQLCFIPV
# [17] = molecular target: CYP2D6 (Homo sapiens, UniProt P10635); test: Inhibition of CYP2D6 (unknown origin) at 10 uM measured after 10 mins; assay type: ADME; outline: as §2
# Sequence of CYP2D6 (P10635 whole entry): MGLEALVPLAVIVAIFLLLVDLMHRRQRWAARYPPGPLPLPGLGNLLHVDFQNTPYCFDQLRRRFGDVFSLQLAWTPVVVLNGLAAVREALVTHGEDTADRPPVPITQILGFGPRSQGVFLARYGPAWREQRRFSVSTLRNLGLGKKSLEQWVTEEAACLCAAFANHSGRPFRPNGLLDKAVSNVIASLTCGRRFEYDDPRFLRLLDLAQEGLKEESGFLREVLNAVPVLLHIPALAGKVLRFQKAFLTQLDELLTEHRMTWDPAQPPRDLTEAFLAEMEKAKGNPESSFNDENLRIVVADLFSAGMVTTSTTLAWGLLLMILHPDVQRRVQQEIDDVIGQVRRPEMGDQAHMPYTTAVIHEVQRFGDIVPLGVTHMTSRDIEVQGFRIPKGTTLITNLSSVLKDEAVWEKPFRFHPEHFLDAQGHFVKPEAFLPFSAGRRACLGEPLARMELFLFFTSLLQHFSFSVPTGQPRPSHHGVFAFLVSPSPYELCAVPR
# [18] = molecular target: CYP3A4 (Homo sapiens, UniProt P08684); test: Inhibition of CYP3A4 (unknown origin) at 10 uM measured after 10 mins; assay type: ADME; outline: as §2
# Sequence of CYP3A4 (P08684 whole entry): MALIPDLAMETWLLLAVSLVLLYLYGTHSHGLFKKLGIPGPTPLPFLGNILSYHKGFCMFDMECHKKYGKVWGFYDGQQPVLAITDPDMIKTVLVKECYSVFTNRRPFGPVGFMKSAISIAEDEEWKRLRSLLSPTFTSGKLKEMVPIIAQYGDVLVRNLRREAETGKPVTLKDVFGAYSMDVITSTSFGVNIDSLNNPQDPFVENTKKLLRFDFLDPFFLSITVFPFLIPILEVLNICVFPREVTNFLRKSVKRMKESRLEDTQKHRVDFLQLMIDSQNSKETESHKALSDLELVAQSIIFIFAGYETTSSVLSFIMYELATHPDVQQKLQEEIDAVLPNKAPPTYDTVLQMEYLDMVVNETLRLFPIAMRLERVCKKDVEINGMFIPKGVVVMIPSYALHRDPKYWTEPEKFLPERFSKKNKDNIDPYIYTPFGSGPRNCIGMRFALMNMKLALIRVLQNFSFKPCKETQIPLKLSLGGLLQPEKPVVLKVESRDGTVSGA
# [19] = molecular target: T1, Nicotinamide phosphoribosyltransferase; test: Activation of NAMPT in human A549 cells assessed as increase in NAD+ level at 10 uM incubated for 4 hrs by LC-MS/MS analysis; assay type: cell-based; conditions: filed as activator
# Outline: (§3)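 A549 cells exposed to 10 µM compound or DMSO vehicle for 4 hr, then harvested; NMN and NAD+ quantified by LC-MS/MS and normalized to cell protein; significance vs. vehicle control by P value.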
# Target sequence in this assay (P43490 whole entry, looked up): as the sequence (P43490 whole entry) above
# [20] = molecular target: T1, Nicotinamide phosphoribosyltransferase; test: Activation of NAMPT in human A549 cells assessed as increase in NMN level at 10 uM incubated for 4 hrs by LC-MS/MS analysis; assay type: cell-based; conditions: filed as activator; outline: as §3
# Target sequence in this assay (P43490 whole entry, looked up): as the sequence (P43490 whole entry) above
structure (smiles),measurement,setting,value
CCOC(=O)c1ccc(NC(=O)NCc2cc[nH]n2)cc1,pEC50,[1],4.16
CCOC(=O)c1ccc(NC(=O)NCc2ccncn2)cc1,pEC50,[1],4.87
CCOC(=O)c1ccc(N(C)C(=O)NCc2ccncc2)cc1,pEC50,[1],< 4.00
CCOC(=O)c1ccc(NC(=O)NCc2cn[nH]c2)cc1,pEC50,[1],5.73
CCOC(=O)c1ccc(NC(=O)NCc2ccnnc2)cc1,pEC50,[1],< 4.00
O=C(NCc1ccncc1)Nc1ccc(S(=O)(=O)NCc2ccccc2)cc1,pEC50,[1],6.99
CCOC(=O)c1ccc(NC(=O)NC(C)c2ccncc2)cc1 (stereo not given),pEC50,[1],5.64
CCOC(=O)c1ccc(NC(=O)NCc2ccccc2)cc1,pEC50,[1],5.86
CN(Cc1ccccc1)S(=O)(=O)c1ccc(NC(=O)NCc2ccncc2)cc1,clearance,[2],43 mL/min/kg
same,Vd,[3],1.37 L/kg
same,Cmax,[4],4950 ng/mL
same,AUC,[5],4510 ng·h/mL
same,half-life,[6],0.6 h
same,bioavailability,[7],> 100%
O=C(NCc1cnco1)Nc1ccc(S(=O)(=O)c2cccc(OC(F)(F)F)c2)cc1,clearance,[2],4 mL/min/kg
same,Vd,[3],0.58 L/kg
same,Cmax,[4],15300 ng/mL
same,AUC,[5],45200 ng·h/mL
same,half-life,[6],2.3 h
same,bioavailability,[7],> 100%
CCOC(=O)c1ccc(NC(=S)NCc2ccncc2)cc1,pEC50,[1],5.01
O=C(NCc1ccncc1)Nc1ccc(S(=O)(=O)N2CCc3ccccc3C2)cc1,pEC50,[1],6.85
same,clearance,[2],20 mL/min/kg
same,Vd,[3],0.6 L/kg
same,Cmax,[4],7860 ng/mL
same,AUC,[5],4270 ng·h/mL
same,half-life,[6],1 h
same,bioavailability,[7],47%
CCOC(=O)c1ccc(N/C(=N\C#N)NCc2ccncc2)cc1,pEC50,[1],4.38
O=C(NCc1ccncc1)Nc1ccc(S(=O)(=O)c2ccc(Cl)cc2)cc1,pEC50,[1],6.90
O=C(NCc1cn[nH]c1)Nc1ccc(S(=O)(=O)c2ccc(Cl)cc2)cc1,pEC50,[1],7.64
same,clearance,[2],3 mL/min/kg
same,Vd,[3],0.61 L/kg
same,Cmax,[4],9550 ng/mL
same,AUC,[5],54500 ng·h/mL
same,half-life,[6],3.2 h
same,bioavailability,[7],80%
same,logD,[8],3.1
same,Papp,[9],< 0.01 ×10⁻⁶ cm/s
same,Papp,[10],0.04 ×10⁻⁶ cm/s
same,solubility,[11],110 µg/mL
same,solubility,[12],8.5 µg/mL
same,"remaining at 0.5 h, 1 µM",[13],87%
same,"remaining at 0.5 h, 1 µM",[14],18%
same,"inhibition at 10 min, 10 µM",[15],65%
same,"inhibition at 10 min, 10 µM",[16],96%
same,"inhibition at 10 min, 10 µM",[17],95%
same,"inhibition at 10 min, 10 µM",[18],0%
same,Activity,[19],Active
same,Activity,[20],Active
O=C(NCc1ccncc1)Nc1ccc(S(=O)(=O)N2CC3CCC(C2)O3)cc1,pEC50,[1],6.55
O=C(NCc1ccncc1)Nc1ccc(S(=O)(=O)c2ccccc2)cc1,pEC50,[1],7.07
O=C(NCc1ccncc1)Nc1ccc(S(=O)(=O)Nc2ccccc2)cc1,pEC50,[1],6.39
CCOC(=O)c1ccc(NC(=O)OCc2ccncc2)cc1,pEC50,[1],4.97
CN(C)S(=O)(=O)c1ccc(NC(=O)NCc2ccncc2)cc1,pEC50,[1],5.51
CN(C1CCCC1)S(=O)(=O)c1ccc(NC(=O)NCc2ccncc2)cc1,pEC50,[1],6.91
CCOC(=O)c1ccc(NC(=O)N(C)Cc2ccncc2)cc1,pEC50,[1],< 4.00
CCOC(=O)c1ccc(NC(=O)NCc2c[nH]nn2)cc1,pEC50,[1],5.11
O=C(NCc1cnco1)Nc1ccc(S(=O)(=O)c2ccccc2)cc1,pEC50,[1],7.11
CNS(=O)(=O)c1ccc(NC(=O)NCc2ccncc2)cc1,pEC50,[1],5.49
CCOC(=O)c1ccc(NC(=O)CCc2ccncc2)cc1,pEC50,[1],4.80
O=C(NCc1cn[nH]c1)Nc1ccc(S(=O)(=O)c2ccccc2)cc1,pEC50,[1],7.55
same,clearance,[2],8 mL/min/kg
same,Vd,[3],1.12 L/kg
same,Cmax,[4],2230 ng/mL
same,AUC,[5],9340 ng·h/mL
same,half-life,[6],2.5 h
same,bioavailability,[7],45%
CCOC(=O)c1ccc(NC(=O)NCc2cocn2)cc1,pEC50,[1],4.56
CCOC(=O)c1ccc(CC(=O)NCc2ccncc2)cc1,pEC50,[1],< 4.00
